Activity calls are given as the source filed them. The calls are words filed in the database; no cut-off is given here.
Assays:
[1] = Toxicity against CEM cells; format: cell-based; details: human, CEM (CCRF-CEM) cells; read-out: TC50 (the source's name)
[2] = molecular target: Human immunodeficiency virus type 1 reverse transcriptase (Human immunodeficiency virus 1) (UniProt Q72547); experiment: Inhibition of HIV1 reverse transcriptase at 1 uM
Summary of the method: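 Wild-type HIV-1 RT enzyme screen with rC-dG template-primer. Percent inhibition is the mean of two experiments, each run in triplicate.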

[3] = test system: Human immunodeficiency virus 1; experiment: Antiviral activity against HIV1 infected CEM cells; format: functional, organism-based; details: for EC50: Human immunodeficiency virus 1, CCRF-CEM; for Activity: CCRF-CEM
Summary of the method: (§1)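 Cell-based assay in HIV-1-infected CEM cells, read out as protection from virus-induced cell killing.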

[4] = molecular target: Human immunodeficiency virus type 1 reverse transcriptase (Human immunodeficiency virus 1, UniProt Q72547); experiment: Inhibition of HIV1 NL4-3 reverse transcriptase
[5] = test system: Human immunodeficiency virus 1; experiment: Antiviral activity against wild type HIV1 NL4-3 by cytopathic cell killing assay; format: functional, organism-based; details: Human immunodeficiency virus 1, NL4-3; summary of the method: as §1
[6] = test system: Human immunodeficiency virus 1; experiment: Antiviral activity against HIV1 with RT L100I mutation by cytopathic cell killing assay; format: functional, organism-based
[7] = test system: Human immunodeficiency virus 1; experiment: Antiviral activity against HIV1 with RT K101E mutation by cytopathic cell killing assay; format: functional, organism-based
[8] = test system: Human immunodeficiency virus 1; experiment: Antiviral activity against HIV1 with RT K103N mutation by cytopathic cell killing assay; format: functional, organism-based
[9] = test system: Human immunodeficiency virus 1; experiment: Antiviral activity against HIV1 with RT V108I mutation by cytopathic cell killing assay; format: functional, organism-based
[10] = test system: Human immunodeficiency virus 1; experiment: Antiviral activity against HIV1 with RT Y181C mutation by cytopathic cell killing assay; format: functional, organism-based
[11] = test system: Human immunodeficiency virus 1; experiment: Antiviral activity against HIV1 with RT Y188C mutation by cytopathic cell killing assay; format: functional, organism-based
[12] = test system: Human immunodeficiency virus 1; experiment: Antiviral activity against HIV1 with RT V106A mutation by cytopathic cell killing assay; format: functional, organism-based

Row | SMILES | CC50 [1] | inhibition [2] | EC50 [3] | IC50 [4] | EC50 [5] | EC50 [6] | EC50 [7] | EC50 [8] | EC50 [9] | EC50 [10] | EC50 [11] | Activity [3] | EC50 [12]
1 | Fc1cccc(F)c1Cn1c(-c2c(F)cccc2F)nc2c(Br)cccc21 | 24500 nM | 78% | 370 nM | 1610 nM | 500 nM | 500 nM | > 20000 nM | > 20000 nM | 4200 nM | 10700 nM | 3700 nM | – | –
2 | Oc1cccc2c1nc(-c1c(F)cccc1F)n2Cc1c(F)cccc1F | > 100000 nM | – | 650 nM | – | – | – | – | – | – | – | – | – | –
3 | Cc1cccc2nc(-c3c(F)cccc3F)n(Cc3c(F)cccc3F)c12 | – | 1% | – | – | – | – | – | – | – | – | – | – | –
4 | CN(C)c1cccc2c1nc(-c1c(F)cccc1F)n2Cc1c(F)cccc1F | > 100000 nM | – | 2370 nM | 40000 nM | – | – | – | – | – | – | – | – | –
5 | Fc1cccc(F)c1Cn1c(-c2c(F)cccc2F)nc2ccccc21 | 18800 nM | 50% | 1700 nM | 110 nM | – | – | – | – | – | – | – | – | –
6 | Nc1cccc2c1nc(-c1c(F)cccc1F)n2Cc1c(F)cccc1F | 26300 nM | – | 460 nM | 280 nM | 400 nM | 1200 nM | > 20000 nM | 3100 nM | 3300 nM | 9200 nM | 2000 nM | – | –
7 | N=C(NO)c1cccc2c1nc(-c1c(F)cccc1F)n2Cc1c(F)cccc1F | 23100 nM | – | 190 nM | – | – | – | – | – | – | – | – | – | –
8 | Cc1ccc2c(nc(-c3c(F)cccc3F)n2Cc2c(F)cccc2F)c1C | – | 26% | – | – | – | – | – | – | – | – | – | – | –
9 | Fc1cccc(F)c1Cn1c(-c2c(F)cccc2F)nc2c(Cl)cccc21 | 30400 nM | 75% | 440 nM | 2630 nM | 500 nM | 300 nM | > 20000 nM | 10200 nM | 3200 nM | 8400 nM | 3400 nM | – | –
10 | N#Cc1cccc2c1nc(-c1c(F)cccc1F)n2Cc1c(F)cccc1F | 26700 nM | – | 430 nM | – | – | – | – | – | – | – | – | – | –
11 | CC(=O)Nc1cccc2c1nc(-c1c(F)cccc1F)n2Cc1c(F)cccc1F | 39300 nM | – | 1480 nM | 54700 nM | 1970 nM | 3250 nM | – | > 100000 nM | – | > 100000 nM | – | – | –
12 | CN(C)C(=O)c1cccc2c1nc(-c1c(F)cccc1F)n2Cc1c(F)cccc1F | 80100 nM | – | – | – | – | – | – | – | – | – | – | inactive | –
13 | O=C(O)c1cccc2c1nc(-c1c(F)cccc1F)n2Cc1c(F)cccc1F | 23500 nM | – | – | – | – | – | – | – | – | – | – | inactive | –
14 | Cc1cc(C)c2nc(-c3c(F)cccc3F)n(Cc3c(F)cccc3F)c2c1 | – | 37% | – | – | – | – | – | – | – | – | – | – | –
15 | CC(=O)OCc1cccc2c1nc(-c1c(F)cccc1F)n2Cc1c(F)cccc1F | 55800 nM | – | 59 nM | – | 62 nM | 68 nM | 25 nM | 27 nM | 13 nM | 2320 nM | 33 nM | – | 4500 nM
16 | CCc1cccc2c1nc(-c1c(F)cccc1F)n2Cc1c(F)cccc1F | 26100 nM | – | 820 nM | 17500 nM | 900 nM | 2480 nM | > 50000 nM | > 50000 nM | > 50000 nM | 7180 nM | – | – | –
17 | CC(=O)N(C)c1cccc2c1nc(-c1c(F)cccc1F)n2Cc1c(F)cccc1F | > 100000 nM | – | 20 nM | 320 nM | 40 nM | 1660 nM | 640 nM | > 10000 nM | > 10000 nM | 400 nM | 540 nM | – | 50 nM
18 | O=[N+]([O-])c1ccc2c(c1)nc(-c1c(F)cccc1F)n2Cc1c(F)cccc1F | – | 30% | – | – | – | – | – | – | – | – | – | – | –
19 | Fc1cccc(F)c1Cn1c(-c2c(F)cccc2F)nc2c(CCl)cccc21 | 13400 nM | – | 180 nM | – | 160 nM | 80 nM | 460 nM | 3340 nM | 210 nM | 2380 nM | 570 nM | – | 4700 nM
20 | N#CCc1cccc2c1nc(-c1c(F)cccc1F)n2Cc1c(F)cccc1F | – | – | 60 nM | – | 60 nM | – | – | 4200 nM | – | 2200 nM | – | – | –

Row | SMILES | CC50 [1] | inhibition [2] | EC50 [3] | IC50 [4] | EC50 [5] | EC50 [6] | EC50 [7] | EC50 [8] | EC50 [9] | EC50 [10] | EC50 [11] | Activity [3] | EC50 [12]
21 | CNc1cccc2c1nc(-c1c(F)cccc1F)n2Cc1c(F)cccc1F | 27200 nM | – | 1700 nM | 4940 nM | – | – | – | – | – | – | – | – | –
22 | NCc1cccc2c1nc(-c1c(F)cccc1F)n2Cc1c(F)cccc1F | 49300 nM | – | 37 nM | – | 1360 nM | – | 1490 nM | > 50000 nM | 2510 nM | 12800 nM | 11600 nM | – | 9230 nM
23 | [N-]=[N+]=NCc1cccc2c1nc(-c1c(F)cccc1F)n2Cc1c(F)cccc1F | > 100000 nM | – | 45 nM | – | 45 nM | 80 nM | 600 nM | 1480 nM | 26 nM | 280 nM | 220 nM | – | 610 nM
24 | CC(=O)NCc1cccc2c1nc(-c1c(F)cccc1F)n2Cc1c(F)cccc1F | 20800 nM | – | – | – | – | – | – | – | – | – | – | inactive | –
25 | Cc1ccc2nc(-c3c(F)cccc3F)n(Cc3c(F)cccc3F)c2c1 | – | 42% | – | – | – | – | – | – | – | – | – | – | –
26 | Cc1ccnc2c1NC(=O)c1cccnc1N2C1CC1 [NEVIRAPINE] | – | – | 35 nM | – | 100 nM | 720 nM | 1100 nM | 1090 nM | 200 nM | 4900 nM | 100 nM | – | 2360 nM
27 | COc1cccc2c1nc(-c1c(F)cccc1F)n2Cc1c(F)cccc1F | 44300 nM | – | 60 nM | 7.3 nM | 60 nM | 160 nM | 2820 nM | > 50000 nM | 2820 nM | 260 nM | – | – | –
28 | Fc1cccc(F)c1Cn1c(-c2c(F)cccc2F)nc2cc(Cl)ccc21 | – | 48% | – | – | – | – | – | – | – | – | – | – | –
29 | CC(=O)N(C)Cc1cccc2c1nc(-c1c(F)cccc1F)n2Cc1c(F)cccc1F | 20600 nM | – | 580 nM | – | – | – | – | – | – | – | – | – | –
30 | COC(=O)c1cccc2c1nc(-c1c(F)cccc1F)n2Cc1c(F)cccc1F | 57700 nM | – | – | 158000 nM | – | – | – | – | – | – | – | inactive | –
31 | Fc1cccc(F)c1Cn1c(-c2c(F)cccc2F)nc2cc(Br)ccc21 | – | 43% | – | – | – | – | – | – | – | – | – | – | –
32 | NC(=O)c1cccc2c1nc(-c1c(F)cccc1F)n2Cc1c(F)cccc1F | > 100000 nM | – | 4900 nM | – | – | – | – | – | – | – | – | – | –
33 | Cc1cccc2c1nc(-c1c(F)cccc1F)n2Cc1c(F)cccc1F | > 100000 nM | 71% | 440 nM | 200 nM | 500 nM | 300 nM | 16700 nM | 8100 nM | 2800 nM | 6000 nM | 2300 nM | – | –
34 | COCc1cccc2c1nc(-c1c(F)cccc1F)n2Cc1c(F)cccc1F | – | – | 60 nM | – | – | – | – | – | – | – | – | – | –
35 | CC(C)c1cccc2c1nc(-c1c(F)cccc1F)n2Cc1c(F)cccc1F | 27000 nM | – | 6340 nM | – | – | – | – | – | – | – | – | – | –
36 | O=Cc1cccc2c1nc(-c1c(F)cccc1F)n2Cc1c(F)cccc1F | 820 nM | – | 120 nM | – | – | – | – | – | – | – | – | – | –
37 | OCc1cccc2c1nc(-c1c(F)cccc1F)n2Cc1c(F)cccc1F | 58100 nM | – | 23 nM | – | 48 nM | 20 nM | 5000 nM | 13600 nM | 23 nM | 720 nM | 170 nM | – | 5900 nM
38 | O=[N+]([O-])c1cccc2c1nc(-c1c(F)cccc1F)n2Cc1c(F)cccc1F | 30100 nM | – | 2400 nM | 1880 nM | – | – | – | – | – | – | – | – | –
39 | Fc1cccc(F)c1Cn1c(-c2c(F)cccc2F)nc2ccc(Cl)cc21 | – | 69% | – | – | – | – | – | – | – | – | – | – | –
40 | Cc1ccc2c(c1)nc(-c1c(F)cccc1F)n2Cc1c(F)cccc1F | – | 22% | – | – | – | – | – | – | – | – | – | – | –

Source: ChEMBL document CHEMBL1148728, “Synthesis, biological activity, and crystal structure of potent nonnucleoside inhibitors of HIV-1 reverse transcriptase that retain activity against mutant forms of the enzyme” (J Med Chem, 2007)
